{"source": "paper PMC10693281", "about": "(International Journal of Nanomedicine, 2023)", "key": {"[1]": {"assay": "In-vitro drug release, dialysis bag diffusion method", "format": "physicochemical", "conditions": "PBS pH 7.4", "summary_of_the_method": "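Dialysis bag (MW 12,500 Da, ~2.4 nm pores), pre-soaked 24 h in pH 7.4 PBS, filled with 2 mL drug-loaded lipid-carrier dispersion and sealed. Suspended in 100 mL pH 7.4 PBS at 37 ± 1°C under sink conditions, agitated at 100 rpm for 48 h.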"}, "[2]": {"assay": "Pharmacokinetic study, single i.v. injection", "format": "in vivo, Wistar rats", "conditions": "male, Wistar, rat, plasma, iv, 10 mg/kg"}, "[3]": {"system": "IL-2, IL-6, IL-1β, caspase-9", "assay": "Proinflammatory cytokines and caspase-9 by ELISA", "format": "in vivo, Wistar rats", "conditions": "DEN-induced rats", "summary_of_the_method": "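IL-2, IL-6, IL-1β and caspase-9 were measured in hepatic tissue of DEN-induced HCC rats using commercial ELISA kits per manufacturer's instructions.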"}}}
{"smiles": "COc1cc2ncnc(Nc3ccc(F)c(Cl)c3)c2cc1OCCCN1CCOCC1", "note": "[Gefitinib]", "values": [{"measurement": "GF release", "setting": "[1]; 48 hours", "result": "95.63 ± 4.04", "unit": "%"}, {"measurement": "GF released", "setting": "[1]; within 4 hours", "result": "approximately 80%"}, {"measurement": "AUC(0-inf)", "setting": "[2]", "result": "41100 ± 13200", "unit": "ng·h/mL"}, {"measurement": "AUC(0-t)", "setting": "[2]", "result": "33300 ± 9550", "unit": "ng·h/mL"}, {"measurement": "Cmax", "setting": "[2]", "result": "7820 ± 1140", "unit": "ng/mL"}, {"measurement": "MRT inf", "setting": "[2]", "result": "12.2 ± 2", "unit": "h"}, {"measurement": "half-life", "setting": "[2]", "result": "7.66 ± 1.7", "unit": "h"}, {"measurement": "caspase 9 levels", "setting": "[3]", "result": "increased significantly"}]}
